Measured values from ChEMBL document CHEMBL1126218, “N-(5,5-diacetoxypent-1-yl)doxorubicin: a new intensely potent doxorubicin analogue” (J Med Chem, 1992).
pIC50: −log10 of the molar value. Values joined by “and” are separate entries in the source; they are usually repeats but may differ in a detail not shown here. Equal entries are not always repeated.

Columns and labels:
[1] = system: CHO; test: The compound was tested in vitro for growth inhibition of Chinese Hamster Ovary(CHO) cells; format: functional, cell-based; conditions: Cricetulus griseus
Procedure, shortened: (§1)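 Exponentially growing CHO cells, or the P-glycoprotein-overexpressing doxorubicin-resistant CHO/DOX subline, were seeded at 1.5 × 10⁴ cells/mL in McCoy's 5A with 10% FCS. They were exposed to at least 7 concentrations (2 × 10⁻¹² to 2 × 10⁻⁵ M) for 6 days at 37 °C. Cells were then formaldehyde-fixed, crystal-violet-stained and counted microscopically. IC50 (50% growth inhibition versus untreated controls) was taken from dose–response curves, mean of duplicates.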

[2] = system: CHO; test: The compound was tested in vitro for growth inhibition of subline (CHO/DOX) with acquired resistance to doxorubicin; format: functional, cell-based; conditions: Cricetulus griseus; procedure, shortened: as §1
[3] = Half life period in the absence or presence of pig liver carboxylate esterase at 25 degrees C in aqueous solution of 0.05 M acetate buffer at pH 4.0; format: ADME; conditions: in vivo
Procedure, shortened: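 Drug at 20 μM in 0.05 M acetate buffer, pH 4.0, no enzyme. Aliquots were taken at set times (about 2–250 h) and the parent drug measured by reverse-phase C-18 HPLC (CH3CN–0.05 N acetate pH 4.0, 2:3). Half-life came from linear least-squares regression of pseudo-first-order loss.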

[4] = system: carboxylate esterase; test: Half life period in the absence or presence of pig liver carboxylate esterase at 25 degrees C in aqueous solution of C + esterase (10-fold unit equiv); format: ADME
Procedure, shortened: (§2)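 Drug at 20 μM in 0.05 M phosphate buffer, pH 7.4, pre-equilibrated, then given porcine liver carboxylate esterase (200 units/mg) at 2, 5, 10 or 20 units per μmol substrate. At 0.25–60 min samples were vortexed and centrifuged, and the supernatant measured for parent drug by C-18 HPLC. Half-life came from pseudo-first-order least-squares regression.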

[5] = system: carboxylate esterase; test: Half life period in the absence or presence of pig liver carboxylate esterase at 25 degrees C in aqueous solution of C + esterase (2-fold unit equiv); format: ADME; procedure, shortened: as §2
[6] = system: carboxylate esterase; test: Half life period in the absence or presence of pig liver carboxylate esterase at 25 degrees C in aqueous solution of C + esterase (20-fold unit equiv); format: ADME; procedure, shortened: as §2
[7] = system: carboxylate esterase; test: Half life period in the absence or presence of pig liver carboxylate esterase at 25 degrees C in aqueous solution of C + esterase (5-fold unit equiv); format: ADME; procedure, shortened: as §2
[8] = Half life period in the absence or presence of pig liver carboxylate esterase at 25 degrees C in aqueous solution of 0.05 M phosphate buffer at pH 7.4; conditions: 0.05 M phosphate buffer (aqueous solution)

Row | Structure (SMILES) | pIC50 [1] | pIC50 [2] | T1/2 [3] | half-life [4] [min] | half-life [5] [min] | half-life [6] [min] | half-life [7] [min] | half-life [8] [min]
1 | CCCCCNC1CC(OC2CC(O)(C(=O)CO)Cc3c(O)c4c(c(O)c32)C(=O)c2c(OC)cccc2C4=O)OC(C)C1O (centres undefined) | 7.24 | 6.38 | – | – | – | – | – | –
2 | COc1cccc2c1C(=O)c1c(O)c3c(c(O)c1C2=O)CC(O)(C(=O)CO)CC3OC1CC(NCCCCC(OC(C)=O)OC(C)=O)C(O)C(C)O1.Cl (centres undefined) | 9.40 | 9.15 | > 240 h and 97 h | 1 | 27 | 0.333 | 4 | 1440
3 | COc1cccc2c1C(=O)c1c(O)c3c(c(O)c1C2=O)C[C@@](O)(C(=O)CO)C[C@@H]3O[C@H]1C[C@H](N)[C@H](O)[C@H](C)O1 [DOXORUBICIN] | 7.22 | 5.22 | – | – | – | – | – | –
4 | COc1cccc2c1C(=O)c1c(O)c3c(c(O)c1C2=O)CC(O)(C(=O)CO)CC3OC1CC(NCCCCCOC(C)=O)C(O)C(C)O1 (centres undefined) | 7.08 | 6.46 | – | – | – | – | – | –
